Experimental data pooled from the literature.
Compare with care: the assays were run in different laboratories.
Target: Proto-oncogene tyrosine-protein kinase ROS (ROS1, Homo sapiens, UniProt P08922)

Compound | test | setting | endpoint | result
Cc1nn(C)cc1-c1nc2c(N3CCN(Cc4ccc(Cl)cc4)CC3)c(Cl)cnc2[nH]1 | binding, competition with immobilised ligand | 1 µM | remaining binding | 100%
Cn1cncc1[C@](O)(COc1ccc(C#N)cc1-c1ccc(OC(F)(F)F)cc1)c1ccc(C#N)cc1 | cell-free assay, competition with immobilised ligand | 1 µM | remaining binding | 89%
O=c1[nH]c2ccccc2n1C1CCN(Cc2ccc(-c3[nH]c4cc5ncnc5cc4nc3-c3ccccc3)cc2)CC1 | cell-free assay | 0.5 µM | remaining signal | 101%
Nc1ncc(-c2nc(N3CCOCC3)nc(N3CCOCC3)n2)c(C(F)F)n1 | binding, competition with immobilised ligand | 10 µM | remaining binding | 54%
C#Cc1n[nH]c2c(-c3cn([C@@H](C)c4ccccn4)c(=O)[nH]c3=O)cc(F)cc12 | enzyme activity, inhibitor | 0.1 µM | inhibition | 5.1%
N#CC1(c2ccccn2)CCN(Cc2cc(C(=O)O)c(=O)n3ccccc23)CC1 | cell-free assay, competition with immobilised ligand | 1 µM | remaining binding | 90%
Cn1cc(-c2cc(F)cc(N3CCn4c(cc5c4CCCC5)C3=O)c2CO)cc(Nc2ccc(N3CCN(C4COC4)CC3)cn2)c1=O | enzyme activity, inhibitor | 0.1 µM | inhibition | 10%
COc1ncccc1-c1cnn2ccc(N3CCN(C(=O)OC(C)C)CC3)nc12 | binding, competition with immobilised ligand | 1 µM | remaining binding | 100%
